Assay results from ChEMBL document CHEMBL1127645, “Synthesis, structure-activity relationships, and pharmacological evaluation of a series of fluorinated 3-benzyl-5-indolecarboxamides: identification of 4-[[5-[((2R)-2-methyl-4,4,4-trifluorobutyl)carbamoyl]-1-methyl indol- 3-yl]methyl]-3-methoxy-N-[(2-methylphenyl)sulfonyl]benzamide, a potent, …” (J Med Chem, 1994).
Values belong to the molecule of their own block, whether it stands above or below them.

Experiments:
[1] = molecular target: T1, Cysteinyl leukotriene receptor 1 (Cavia porcellus) (UniProt Q2NNR5); assay: Binding constant in guinea pig tracheal spirals with LTE4; type: tissue-based; settings: Trachea
T1 sequence (whole entry): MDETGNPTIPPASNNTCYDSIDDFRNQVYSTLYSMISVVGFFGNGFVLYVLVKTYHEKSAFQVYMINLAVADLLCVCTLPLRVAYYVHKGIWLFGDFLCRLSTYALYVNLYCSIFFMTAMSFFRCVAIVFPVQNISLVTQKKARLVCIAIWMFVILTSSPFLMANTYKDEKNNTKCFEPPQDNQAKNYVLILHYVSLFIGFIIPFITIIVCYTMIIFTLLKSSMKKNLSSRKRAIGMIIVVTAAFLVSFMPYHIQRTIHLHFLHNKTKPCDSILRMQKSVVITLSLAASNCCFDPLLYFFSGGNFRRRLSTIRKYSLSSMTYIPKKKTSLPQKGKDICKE
Procedure, shortened: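 Guinea pig tracheal spirals contracted with LTE4 as agonist. Antagonist KB derived from concentration-response curves and reported as -log(KB) (pKB); n = number of concentration-response curves.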

[2] = molecular target: T2, Cysteinyl leukotriene receptor 1 (Cavia porcellus, UniProt Q2NNR5); assay: Inhibition constant for displacement of [3H]LTD4 on guinea pig lung parenchymal membranes; type: tissue-based, Lung parenchyma
T2 sequence (Q2NNR5 whole entry): T1 sequence (whole entry)
Procedure, shortened: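 Guinea pig lung parenchymal membranes; competitive displacement of [3H]LTD4. Ki taken as mean of two experiments, each run in duplicate on separate membrane batches.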

[3] = molecular target: T1, Cysteinyl leukotriene receptor 1 (Cavia porcellus); assay: Effective dose for the inhibition of percent protection from LTD4-induced dyspnea in a conscious guinea pig administered through oral route; type: functional
Procedure, shortened: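 Conscious guinea pig dyspnea model with LTD4 challenge; percent protection from dyspnea plotted against dose (oral or intravenous). ED50 obtained by regression using at least three doses from the linear portion of the dose-response curve; SEM for percent protection was generally ≤25% at each dose.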

[4] = Compound was evaluated for clearance in rat; type: ADME, organism-based; settings: in vivo
Cavia porcellus [5] = assay: (§1) ED50 (p.o.) / ED50 (i.v.) ratio of the compound; type: functional
Procedure, shortened: (§2)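 Ratio of oral ED50 to intravenous ED50 from the conscious guinea pig LTD4-induced dyspnea model, used as an index of oral bioavailability.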

Rattus norvegicus = species: Rattus norvegicus; assay: Compound was evaluated for the pharmacokinetic characters in Rat; type: ADME, organism-based; settings: in vivo
[6] = system: Cysteinyl leukotriene receptor (Cavia porcellus); assay: Inhibition of percent protection from LTD4-induced dyspnea in a conscious guinea pig administered intravenously
[7] = Partition coefficient (logP); settings: octanol/water
Cavia porcellus [8] = assay: Inhibition of protection from LTD4-induced dyspnea in a conscious guinea pig administered through oral route at a dose of 3 umol/kg; type: functional
[9] = molecular target: Alpha-2 adrenergic receptor (Mus musculus) (UniProt P30545+Q01338+Q01337); assay: Compound was evaluated for the selectivity of alpha 2 adrenergic receptors isolated from mouse vas deferens by displacing clonidine; type: functional, tissue-based
Procedure, shortened: (§3)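 Isolated-tissue functional selectivity screen, run at a single standard concentration of 10 μM, recording any change in the response to the receptor agonist.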

[10] = Compound was evaluated for the clearance in dog; type: ADME, organism-based, Canis lupus familiaris; settings: in vivo
[11] = molecular target: Histamine H1 receptor (Cavia porcellus) (UniProt P31389); assay: Compound was evaluated for the selectivity of Histaminergic 1 receptor isolated from guinea pig ileum by displacing histamine; type: tissue-based; procedure, shortened: as §3
[12] = molecular target: Beta-1 adrenergic receptor (Cavia porcellus) (UniProt B0FL73); assay: Compound was evaluated for the selectivity of Beta 1 adrenergic receptors isolated from guinea pig right atrium by displacing isoproterenol; type: functional, tissue-based; settings: Cardiac atrium; procedure, shortened: as §3
[13] = Clearance in guinea pig; type: ADME, organism-based, Cavia porcellus; settings: in vivo
[14] = molecular target: Muscarinic acetylcholine receptor (Homo sapiens) (UniProt P20309+P08173+P11229+P08172+P08912); assay: Compound was evaluated for the selectivity of Muscarinic receptors isolated from guinea pig ileum by displacing acetylcholine; type: tissue-based; settings: Cavia porcellus, target entry is the homologue from another species; procedure, shortened: as §3
[15] = molecular target: T3, Thromboxane A2 receptor (Rattus norvegicus) (UniProt P34978); assay: Compound was evaluated for the selectivity of Thromboxane 1 receptors isolated from rat aorta by displacing U-46,619; type: functional, tissue-based; procedure, shortened: as §3
T3 sequence (whole entry): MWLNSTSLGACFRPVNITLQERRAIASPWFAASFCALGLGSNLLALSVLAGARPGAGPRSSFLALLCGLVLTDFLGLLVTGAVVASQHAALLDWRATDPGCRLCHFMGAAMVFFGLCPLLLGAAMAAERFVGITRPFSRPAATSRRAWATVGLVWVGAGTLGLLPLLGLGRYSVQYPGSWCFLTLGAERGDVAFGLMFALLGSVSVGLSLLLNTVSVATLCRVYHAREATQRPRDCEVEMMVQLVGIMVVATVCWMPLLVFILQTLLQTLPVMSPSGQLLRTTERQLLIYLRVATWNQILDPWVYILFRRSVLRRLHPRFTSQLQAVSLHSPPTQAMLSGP

[16] = Compound was evaluated for the oral bioavailability in rat; type: ADME, organism-based; settings: in vivo, read-out: Bioavailabiility
[17] = Bioavailability in guinea pig; type: ADME, organism-based, Cavia porcellus; settings: in vivo
[18] = Compound was evaluated for the oral bioavailability in dog; type: ADME, organism-based, Canis lupus familiaris; settings: in vivo, read-out: Bioavailabiility
[19] = as §1; type: functional; procedure, shortened: as §2
[20] = molecular target: T4, Prostaglandin E2 receptor EP1 subtype (Homo sapiens) (UniProt P34995); assay: Compound was evaluated for the selectivity of Prostaglandin 1 receptors isolated from guinea pig ileum by displacing PGE-2; settings: Cavia porcellus, target entry is the homologue from another species
T4 sequence (whole entry): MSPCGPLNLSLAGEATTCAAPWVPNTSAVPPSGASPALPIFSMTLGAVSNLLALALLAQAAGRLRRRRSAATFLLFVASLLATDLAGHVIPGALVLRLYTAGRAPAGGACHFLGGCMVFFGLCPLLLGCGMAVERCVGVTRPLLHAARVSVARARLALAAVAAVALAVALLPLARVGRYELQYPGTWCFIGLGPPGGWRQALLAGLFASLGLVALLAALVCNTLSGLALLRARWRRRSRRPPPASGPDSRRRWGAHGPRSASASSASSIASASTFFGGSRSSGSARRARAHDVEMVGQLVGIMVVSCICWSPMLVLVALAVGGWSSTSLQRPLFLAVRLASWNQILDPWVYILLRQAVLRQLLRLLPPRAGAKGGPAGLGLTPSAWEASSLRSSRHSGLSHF

[21] = molecular target: Prostaglandin E2 receptor EP2 subtype (Homo sapiens) (UniProt P43116); assay: Compound was evaluated for the selectivity of Prostaglandin 2 receptors isolated from guinea pig ileum by displacing PGE-2; type: tissue-based; settings: Cavia porcellus; Trachea; in the assay text read “guinea pig trachea” for “guinea pig ileum”; target entry is the homologue from another species; procedure, shortened: as §3
Cavia porcellus [22] = assay: Percent inhibition of protection from LTD4-induced dyspnea in a conscious guinea pig administered through oral route at a dose of 3 umol/kg; type: functional
[23] = Compound was evaluated for the clearance in rat; type: ADME, organism-based; settings: in vivo

Histamine H1 receptor (Cavia porcellus), sequence (P31389 whole entry): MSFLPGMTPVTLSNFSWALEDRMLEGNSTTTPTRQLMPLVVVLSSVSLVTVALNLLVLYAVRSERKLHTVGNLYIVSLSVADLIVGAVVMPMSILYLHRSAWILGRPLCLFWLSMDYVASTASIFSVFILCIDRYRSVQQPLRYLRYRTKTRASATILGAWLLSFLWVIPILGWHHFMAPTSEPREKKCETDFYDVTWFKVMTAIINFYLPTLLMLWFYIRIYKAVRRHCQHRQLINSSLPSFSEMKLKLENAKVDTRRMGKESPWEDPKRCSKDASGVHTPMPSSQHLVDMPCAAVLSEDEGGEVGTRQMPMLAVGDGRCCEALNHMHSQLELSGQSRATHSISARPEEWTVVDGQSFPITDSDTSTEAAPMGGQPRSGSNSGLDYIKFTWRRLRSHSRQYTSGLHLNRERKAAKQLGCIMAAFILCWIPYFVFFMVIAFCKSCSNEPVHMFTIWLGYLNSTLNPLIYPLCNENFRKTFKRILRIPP
Beta-1 adrenergic receptor (Cavia porcellus), sequence (B0FL73 1-467): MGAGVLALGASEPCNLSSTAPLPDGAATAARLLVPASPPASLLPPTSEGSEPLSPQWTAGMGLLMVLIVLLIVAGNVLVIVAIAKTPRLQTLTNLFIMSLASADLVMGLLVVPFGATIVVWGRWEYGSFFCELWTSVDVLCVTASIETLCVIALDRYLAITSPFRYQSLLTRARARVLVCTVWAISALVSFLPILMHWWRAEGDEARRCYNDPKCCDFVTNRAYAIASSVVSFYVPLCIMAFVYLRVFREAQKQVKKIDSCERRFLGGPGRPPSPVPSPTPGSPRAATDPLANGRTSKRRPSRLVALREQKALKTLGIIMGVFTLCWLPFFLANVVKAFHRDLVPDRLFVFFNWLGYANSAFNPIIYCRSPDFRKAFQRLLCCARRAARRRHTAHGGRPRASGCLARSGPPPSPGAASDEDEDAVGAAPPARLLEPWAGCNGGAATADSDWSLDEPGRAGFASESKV
Prostaglandin E2 receptor EP2 subtype (Homo sapiens), sequence (P43116 whole entry): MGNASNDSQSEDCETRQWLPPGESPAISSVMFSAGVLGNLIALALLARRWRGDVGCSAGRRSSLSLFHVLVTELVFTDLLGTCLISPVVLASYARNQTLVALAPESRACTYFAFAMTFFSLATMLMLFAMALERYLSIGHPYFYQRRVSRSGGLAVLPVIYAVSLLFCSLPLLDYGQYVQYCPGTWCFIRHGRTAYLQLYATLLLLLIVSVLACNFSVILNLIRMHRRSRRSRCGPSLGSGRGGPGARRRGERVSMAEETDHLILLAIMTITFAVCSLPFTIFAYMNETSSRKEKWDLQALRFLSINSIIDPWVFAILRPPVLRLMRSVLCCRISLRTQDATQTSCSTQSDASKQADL

SMILES: COc1cc(C(=O)NS(=O)(=O)c2ccccc2C)ccc1Cn1cc(C)c2ccc(C(=O)NCC(C)CC(F)(F)F)cc21 (centres undefined)
- pKB [1]: 9.6
- Ki [2]: 0.44 nM
- ED50 [3]: 2.29 µmol/kg

SMILES: COc1cc(C(=O)NS(=O)(=O)c2ccccc2C)ccc1Cc1cn(C)c2ccc(C(=O)NCC3(CC(F)(F)F)CC3)cc12
- Ki [2]: 4.6 nM

SMILES: COc1cc(C(=O)NS(=O)(=O)c2ccccc2C)ccc1Cc1cn(C)c2ccc(C(=O)NC[C@@H](C)CC(F)(F)F)cc12
- clearance [4]: 1.67 mL/min/kg
- Ratio (Cavia porcellus [5]): 79
- Pharmacokinetic (Rattus norvegicus): 23%
- pKB [1]: 9.28
- Ki [2]: 1.45 nM
- ED50 [3]: 3.73 µmol/kg
- ED50 [6]: 0.047 µmol/kg

SMILES: CCn1cc(Cc2ccc(C(=O)NS(=O)(=O)c3ccccc3C)cc2OC)c2cc(C(=O)NCC(C)CC(F)(F)F)ccc21 (centres undefined)
- Ratio (Cavia porcellus [5]): 129
- pKB [1]: 10.1
- Ki [2]: 0.38 nM
- ED50 [3]: 1.42 µmol/kg
- ED50 [6]: 0.011 µmol/kg

SMILES: COc1cc(C(=O)NS(=O)(=O)c2ccccc2C)ccc1Cc1cn(C)c2ccc(C(=O)NCC(C)C(F)(F)F)cc12 (centres undefined)
- logP [7]: 5.89
- Ki [2]: 12 nM

SMILES: COc1cc(C(=O)NS(=O)(=O)c2ccccc2C)ccc1Cc1cn(C)c2ccc(C(=O)NCCC(C(F)(F)F)C(F)(F)F)cc12
- inhibition in vivo at 3 µmol/kg (Cavia porcellus [22]): 19%
- pKB [1]: 9.3
- Ki [2]: 1.2 nM

SMILES: COc1cc(C(=O)NS(=O)(=O)c2ccccc2C)ccc1Cc1cn(C)c2ccc(C(=O)NCC(C)CC(F)(F)F)cc12 (centres undefined)
- logP [7]: 6.18
- Ratio (Cavia porcellus [5]): 40
- pKB [1]: 9.93
- clearance [13]: 12.3 mL/min/kg
- Ki [2]: 0.57 nM
- bioavailability [16]: 33%
- bioavailability [17]: 12%
- ED50 [3]: 1.44 µmol/kg
- clearance [23]: 1.83 mL/min/kg
- ED50 [6]: 0.036 µmol/kg

Continued, in another order:

- pKB [1]: 8.7
- Ki [2]: 7.5 nM
SMILES: COc1cc(C(=O)NS(=O)(=O)c2ccccc2C)ccc1Cc1cn(C)c2ccc(C(=O)NCCCC(F)(F)F)cc12

- logP [7]: 6.3
- Ki [2]: 7.3 nM
SMILES: COc1cc(C(=O)NS(=O)(=O)c2ccccc2C)ccc1Cc1cn(C)c2ccc(C(=O)NCCC(C)C(F)(F)F)cc12 (centres undefined)

- pKB [1]: 8.6
- Ki [2]: 1.3 nM
SMILES: COc1cc(C(=O)NS(=O)(=O)c2ccccc2C)ccc1Cc1cn(C)c2ccc(C(=O)NCC3CC(F)(F)C(F)(F)C3)cc12
- inhibition in vivo at 3 µmol/kg (Cavia porcellus [8]): 11%

- pKB [1]: 9.3
- Ki [2]: 2.4 nM
- ED50 [3]: 2.5 µmol/kg
SMILES: CCC(CNC(=O)c1ccc2c(c1)c(Cc1ccc(C(=O)NS(=O)(=O)c3ccccc3Br)cc1OC)cn2C)CC(F)(F)F (centres undefined)

- pKB [9]: < 5
- clearance [4]: 1.17 mL/min/kg
- clearance [10]: 5.17 mL/min/kg
- pKB [11]: < 5
- pKB [12]: < 5
- pKB [1]: 10.1
- clearance [13]: 14.2 mL/min/kg
- Ki [2]: 0.42 nM
- pKB [14]: < 5
- pKB [15]: < 5
- bioavailability [16]: 33%
- bioavailability [17]: 15%
- ED50 [3]: 1.14 µmol/kg
- bioavailability [18]: 38%
- pKB [20]: 5.23
- pKB [21]: < 5
- ED50 [6]: 0.022 µmol/kg
SMILES: COc1cc(C(=O)NS(=O)(=O)c2ccccc2C)ccc1Cc1cn(C)c2ccc(C(=O)NC[C@H](C)CC(F)(F)F)cc12
- Ratio [19]: 52

- pKB [1]: 9
- Ki [2]: 5.3 nM
SMILES: CCC(CNC(=O)c1ccc2c(c1)c(Cc1ccc(C(=O)NS(=O)(=O)c3ccccc3C)cc1OC)cn2CC)C(F)(F)F (centres undefined)

- logP [7]: 4.86
SMILES: CCC(C)CNC(=O)c1ccc2c(c1)c(Cc1ccc(C(=O)O)cc1OC)cn2C (centres undefined)

- pKB [1]: 9.67
- ED50 [3]: 0.54 µmol/kg
SMILES: COc1cc(C(=O)NS(=O)(=O)c2ccccc2C)ccc1Cc1cn(C)c2ccc(NC(=O)OC3CCCC3)cc12
